The record followed here is ChEMBL document CHEMBL1137991, “Novel secoergoline derivatives inhibit both GABA and glutamate uptake in rat brain homogenates: synthesis, in vitro pharmacology, and modeling” (J Med Chem, 2004).

Assay [1] in a line: In vitro inhibition of [3H]DASP transport through rat cerebrocortical membranes. Format: functional, cell membranes, Membrane. In outline:
(§1)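 Rat cerebrocortical native plasma membrane vesicle fraction, final pellet in buffer A (145 mM NaCl, 5 mM KCl, 1 mM CaCl2, 1 mM MgCl2, 10 mM glucose, 0.1 mM aminooxyacetate, 2 mM NaHCO3, 20 mM HEPES, pH 7.5). Specific [3H]D-aspartate (24 Ci/mmol) transport measured at 30 °C. Duplicates in 2–6 experiments. IC50 given as mean ± SD.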

Assay [2] concerns the target T1, GABA transporter (Rattus norvegicus, UniProt P31647+P23978+P31646+P48056). Description: In vitro inhibitory activity against [3H]GABA transport in rat cerebrocortical membranes. It counts as cell membranes. The gist of the method: (§2)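 Specific [3H]GABA (61 Ci/mmol) transport was measured at 30 °C in a native plasma membrane vesicle fraction from rat cerebral cortex. Vesicles were suspended in buffer A (Na+/K+/Ca2+/Mg2+ saline, 10 mM glucose, 0.1 mM aminooxyacetate, 20 mM HEPES, pH 7.5). Duplicates in 2–6 experiments. IC50 given as mean ± SD.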

Assay [3] can be described thus: In vitro inhibition of [3H]DASP transport through rat cerebrocortical membranes with 100 uM TBOA; Phase 1. Format: functional, cell membranes, Membrane. In outline: (§3)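 [3H]D-aspartate (24 Ci/mmol) transport into rat cerebrocortical plasma membrane vesicles in HEPES-buffered saline A, pH 7.5, at 30 °C, with 100 µM DL-TBOA present. An IC50 was taken for each phase of the dose–response curve. Duplicates in 2–6 experiments, mean ± SD.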

Assay [4] in a line: In vitro inhibition of [3H]DASP transport through rat cerebrocortical membranes without TBOA; Control. It counts as functional, cell membranes, Membrane. The gist of the method:
as §1

Assay [5] is described as follows: In vitro inhibition of [3H]DASP transport through rat cerebrocortical membranes with 100 uM TBOA; Phase 2. Format: functional, cell membranes, Membrane. In outline:
as §3

Assay [6] deals with T1, GABA transporter. Description: In vitro inhibitory activity against [3H]GABA transport in rat cerebrocortical membranes in the presence of NNC-711 (100 uM); Phase 2. It counts as cell membranes. The gist of the method:
(§4)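 [3H]GABA (61 Ci/mmol) uptake by rat cerebrocortical membrane vesicles in buffer A, pH 7.5, at 30 °C, with 100 µM NNC-711 present. An IC50 was derived for each phase of the dose–response curve. Duplicates in 2–6 experiments, mean ± SD.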

Assay [7] has as its target T1, GABA transporter. Description: In vitro inhibitory activity against [3H]GABA transport in rat cerebrocortical membranes in the absence of NNC-711; Control. It counts as cell membranes. In outline: as §2
The target of assay [8] is T1, GABA transporter. Put plainly: In vitro inhibitory activity against [3H]-GABA transport in rat cerebrocortical membranes in the presence of NNC-711 (100 uM); Phase 1. Format: cell membranes. In outline: as §4

By IC50 is commonly meant the concentration at which inhibition is half-maximal. In the case of `CCOC(=O)C1C(=O)C=C(c2ccccc2)C(C)N1C` (configuration not stated), the results for the IC50 in assay [1] and in assay [2] were 660 µM and 680 µM, respectively.
For the molecule `COC(=O)/C=C(/c1ccccc1)C(C)N(C)CC(=O)OC` (configuration not stated), the IC50 in assay [1] and in assay [2] was 1100 µM in each case.
`CCOC(=O)C1C(=O)C=C(c2ccccc2)C(C)N1C.N[C@H](C(=O)O)[C@H](OCc1ccccc1)C(=O)O` (configuration not stated): the figures for the IC50 in assay [3], in assay [4] and in assay [5] were 0.009 µM, 660 µM and 591 µM, respectively.
As for `CCOC(=O)/C=C(/c1ccccc1)C(C)N(C)CC(=O)OCC.N[C@H](C(=O)O)[C@H](OCc1ccccc1)C(=O)O` (configuration not stated), the 50% inhibitory concentration (IC50) in assay [3] was 0.034 µM; in assay [4] it was 420 µM; in assay [5], 386 µM.
Regarding `COC(=O)/C=C(\c1ccccc1)C(C)N(C)CC(=O)OC` (configuration not stated), the values for the IC50 in assay [1] and in assay [2] were above 1000 µM and >> 1000 uM, respectively.
On to `CCOC(=O)[C@@H]1CN(C)C(C)[C@](O)(c2ccccc2)[C@H]1C(=O)OCC` (some centres not stated), for which the IC50 in assay [1] was above 1000 µM; in assay [2] it was >> 1000 uM.
For `CCOC(=O)C1=C(c2ccccc2)C(C)N(C)CC1C(=O)OCC` (configuration not stated), in that order: above 1000 µM and >> 1000 uM.
As for `CCOC(=O)[C@H]1[C@H](C(=O)O)CN(C)C(C)[C@]1(O)c1ccccc1` (some centres not stated), the concentration for half-maximal inhibition (IC50) was above 1000 µM in assay [1] and >> 1000 uM in assay [2].
Turning to `CC1N(C)C[C@@H](C(=O)O)[C@H](C(=O)O)[C@@]1(O)c1ccccc1` (some centres not stated), the IC50 was above 1000 µM in assay [1] and >> 1000 uM in assay [2].
With `CCOC(=O)/C=C(\c1ccccc1)C(C)N(C)CC(=O)OCC` (configuration not stated), the IC50 in assay [1] is above 1000 µM; in assay [2], >> 1000 uM.
Regarding `COC(=O)/C=C(/c1ccccc1)C(C)N(C)CC(=O)OC.N[C@H](C(=O)O)[C@H](OCc1ccccc1)C(=O)O` (configuration not stated), the IC50 was determined as 0.011 µM in assay [3], 1100 µM in assay [4] and 1020 µM in assay [5].
With `CCOC(=O)/C=C(/c1ccccc1)C(C)N(C)CC(=O)OCC` (configuration not stated), the values for the concentration for half-maximal inhibition (IC50) in assay [1] and in assay [2] were 420 µM and 270 µM, respectively.
`CCOC(=O)CNC(C)C(=O)c1ccccc1.Cl` (configuration not stated): the concentration for half-maximal inhibition (IC50) in assay [1] was above 1000 µM; in assay [2] it was >> 1000 uM.
Turning to `CCOC(=O)C1C(=O)C=C(c2ccccc2)C(C)N1C.Cl.O=C(O)C1=CCCN(CCON=C(c2ccccc2)c2ccccc2)C1`, the IC50 in assay [6] stood at 360 µM; in assay [7], 680 µM; in assay [8], 0.0037 µM.
Regarding `CCOC(=O)CN(C)C(C)C(=O)c1ccccc1.Cl` (configuration not stated), the IC50 was above 1000 µM in assay [1] and >> 1000 uM in assay [2].
Take `COC(=O)CN(C)C(C)C(=O)c1ccccc1.Cl` (configuration not stated): the half-inhibitory concentration (IC50) in assay [1] was above 1000 µM; in assay [2], >> 1000 uM.
`COC(=O)/C=C(/c1ccccc1)C(C)N(C)CC(=O)OC.Cl.O=C(O)C1=CCCN(CCON=C(c2ccccc2)c2ccccc2)C1`: the 50% inhibitory concentration (IC50) in assay [6] is 491 µM; in assay [7] it was 1100 µM; in assay [8] it was 0.044 µM.
For the molecule `CCOC(=O)/C=C(/c1ccccc1)C(C)N(C)CC(=O)OCC.Cl.O=C(O)C1=CCCN(CCON=C(c2ccccc2)c2ccccc2)C1`, the IC50 was determined as 380 µM in assay [6], 270 µM in assay [7] and 0.18 µM in assay [8].
